Legend:
[1] = test system: Mast/stem cell growth factor receptor Kit (Homo sapiens), P10721 [V559D,V654A]; experiment: Competitive binding affinity to KIT V559D/V654A double mutant (unknown origin) at 10 uM in presence of ATP relative to control
Method in brief: (§1)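 In vitro ATP-site competition binding assay, part of profiling against a diverse panel of 128 kinases. Each compound was tested at a single concentration of 10 µM. Kinome selectivity was summarized as S15 selectivity scores.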

[2] = test system: Epidermal growth factor receptor (Homo sapiens), P00533 [L861Q]; experiment: Competitive binding affinity to EGFR L861Q mutant (unknown origin) at 10 uM in presence of ATP relative to control; method in brief: as §1
[3] = biological target: T1, Casein kinase I isoform alpha-like (Homo sapiens) (UniProt Q8N752); experiment: Competitive binding affinity to CSNK1A1L (unknown origin) at 10 uM in presence of ATP relative to control
T1 sequence (whole entry): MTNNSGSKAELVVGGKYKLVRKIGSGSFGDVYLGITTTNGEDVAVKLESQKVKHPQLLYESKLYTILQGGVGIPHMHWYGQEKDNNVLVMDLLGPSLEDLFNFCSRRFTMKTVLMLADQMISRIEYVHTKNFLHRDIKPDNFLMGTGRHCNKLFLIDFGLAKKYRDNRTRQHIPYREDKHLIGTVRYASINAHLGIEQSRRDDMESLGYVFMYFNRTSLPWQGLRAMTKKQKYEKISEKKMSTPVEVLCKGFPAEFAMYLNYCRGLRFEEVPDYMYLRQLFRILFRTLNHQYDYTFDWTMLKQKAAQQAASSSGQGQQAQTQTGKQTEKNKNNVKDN

[4] = biological target: Atypical kinase COQ8A, mitochondrial (Homo sapiens, UniProt Q8NI60); experiment: Competitive binding affinity to ADCK3 (unknown origin) at 10 uM in presence of ATP relative to control
Method in brief: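 In vitro ATP-site competition binding assay across a diverse panel of 128 kinases, with each compound tested at a single concentration. Kinase binding is expressed relative to control.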

[5] = biological target: Protein kinase C eta type (Homo sapiens) (UniProt P24723); experiment: Competitive binding affinity to PRKCH (unknown origin) at 10 uM in presence of ATP relative to control
[6] = biological target: Mitogen-activated protein kinase kinase kinase 10 (Homo sapiens) (UniProt Q02779); experiment: Competitive binding affinity to MLK2 (unknown origin) at 10 uM in presence of ATP relative to control
[7] = biological target: Serine/threonine-protein kinase 25 (Homo sapiens) (UniProt O00506); experiment: Competitive binding affinity to YSK1 (unknown origin) at 10 uM in presence of ATP relative to control
[8] = biological target: T2, Discoidin domain-containing receptor 2 (Homo sapiens) (UniProt Q16832); experiment: Competitive binding affinity to DDR2 (unknown origin) at 10 uM in presence of ATP relative to control
T2 sequence (whole entry): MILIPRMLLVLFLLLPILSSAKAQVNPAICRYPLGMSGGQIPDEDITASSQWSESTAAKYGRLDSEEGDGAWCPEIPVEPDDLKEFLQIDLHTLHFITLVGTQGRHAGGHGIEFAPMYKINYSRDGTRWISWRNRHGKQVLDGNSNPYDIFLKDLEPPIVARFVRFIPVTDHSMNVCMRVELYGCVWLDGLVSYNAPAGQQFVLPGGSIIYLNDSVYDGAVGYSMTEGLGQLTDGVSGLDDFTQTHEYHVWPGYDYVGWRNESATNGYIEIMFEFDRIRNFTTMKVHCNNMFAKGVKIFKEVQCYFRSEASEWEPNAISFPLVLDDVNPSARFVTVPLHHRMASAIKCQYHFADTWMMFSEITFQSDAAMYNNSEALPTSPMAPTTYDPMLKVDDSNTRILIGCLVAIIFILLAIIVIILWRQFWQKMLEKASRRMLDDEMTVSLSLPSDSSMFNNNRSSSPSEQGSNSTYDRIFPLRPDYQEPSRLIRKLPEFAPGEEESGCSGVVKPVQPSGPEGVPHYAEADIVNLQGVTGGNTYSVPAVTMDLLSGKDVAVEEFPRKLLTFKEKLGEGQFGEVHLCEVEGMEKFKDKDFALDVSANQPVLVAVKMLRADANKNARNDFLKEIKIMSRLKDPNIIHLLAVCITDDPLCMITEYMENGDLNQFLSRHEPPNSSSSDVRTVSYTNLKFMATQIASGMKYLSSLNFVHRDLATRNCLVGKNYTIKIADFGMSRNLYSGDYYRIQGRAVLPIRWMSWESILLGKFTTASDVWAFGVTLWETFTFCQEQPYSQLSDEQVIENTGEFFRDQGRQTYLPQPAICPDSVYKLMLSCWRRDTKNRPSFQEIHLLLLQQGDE

[9] = biological target: T3, Tyrosine-protein kinase Tec (Homo sapiens) (UniProt P42680); experiment: Competitive binding affinity to TEC (unknown origin) at 10 uM in presence of ATP relative to control
T3 sequence (whole entry): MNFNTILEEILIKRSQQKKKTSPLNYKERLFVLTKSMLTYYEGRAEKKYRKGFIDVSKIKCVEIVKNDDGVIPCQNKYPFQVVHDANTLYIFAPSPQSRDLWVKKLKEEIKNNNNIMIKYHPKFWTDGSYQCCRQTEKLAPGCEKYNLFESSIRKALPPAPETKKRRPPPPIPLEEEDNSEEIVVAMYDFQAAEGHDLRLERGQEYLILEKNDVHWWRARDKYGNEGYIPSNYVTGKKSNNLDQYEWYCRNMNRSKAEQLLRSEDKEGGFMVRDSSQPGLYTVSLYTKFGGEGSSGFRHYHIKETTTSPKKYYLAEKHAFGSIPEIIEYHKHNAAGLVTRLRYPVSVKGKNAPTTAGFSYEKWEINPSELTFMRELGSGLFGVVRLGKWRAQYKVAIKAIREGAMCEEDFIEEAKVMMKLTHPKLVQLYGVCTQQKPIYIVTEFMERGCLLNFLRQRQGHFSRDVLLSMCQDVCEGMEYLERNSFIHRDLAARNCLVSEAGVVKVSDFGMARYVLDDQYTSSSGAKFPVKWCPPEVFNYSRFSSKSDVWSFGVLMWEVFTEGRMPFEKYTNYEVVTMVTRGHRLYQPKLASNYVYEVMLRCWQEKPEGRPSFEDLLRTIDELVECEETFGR

[10] = biological target: Ribosomal protein S6 kinase alpha-6 (Homo sapiens) (UniProt Q9UK32); experiment: Competitive binding affinity to RPS6KA6 kinase domain 2 (unknown origin) at 10 uM in presence of ATP relative to control
[11] = biological target: Ribosomal protein S6 kinase alpha-1 (Homo sapiens, UniProt Q15418); experiment: Competitive binding affinity to RPS6KA1 kinase domain 1 (unknown origin) at 10 uM in presence of ATP relative to control
[12] = biological target: Myosin light chain kinase, smooth muscle (Homo sapiens) (UniProt Q15746); experiment: Competitive binding affinity to MYLK (unknown origin) at 10 uM in presence of ATP relative to control

Chain of Mitogen-activated protein kinase kinase kinase 10 (Homo sapiens) (Q02779 whole entry, looked up): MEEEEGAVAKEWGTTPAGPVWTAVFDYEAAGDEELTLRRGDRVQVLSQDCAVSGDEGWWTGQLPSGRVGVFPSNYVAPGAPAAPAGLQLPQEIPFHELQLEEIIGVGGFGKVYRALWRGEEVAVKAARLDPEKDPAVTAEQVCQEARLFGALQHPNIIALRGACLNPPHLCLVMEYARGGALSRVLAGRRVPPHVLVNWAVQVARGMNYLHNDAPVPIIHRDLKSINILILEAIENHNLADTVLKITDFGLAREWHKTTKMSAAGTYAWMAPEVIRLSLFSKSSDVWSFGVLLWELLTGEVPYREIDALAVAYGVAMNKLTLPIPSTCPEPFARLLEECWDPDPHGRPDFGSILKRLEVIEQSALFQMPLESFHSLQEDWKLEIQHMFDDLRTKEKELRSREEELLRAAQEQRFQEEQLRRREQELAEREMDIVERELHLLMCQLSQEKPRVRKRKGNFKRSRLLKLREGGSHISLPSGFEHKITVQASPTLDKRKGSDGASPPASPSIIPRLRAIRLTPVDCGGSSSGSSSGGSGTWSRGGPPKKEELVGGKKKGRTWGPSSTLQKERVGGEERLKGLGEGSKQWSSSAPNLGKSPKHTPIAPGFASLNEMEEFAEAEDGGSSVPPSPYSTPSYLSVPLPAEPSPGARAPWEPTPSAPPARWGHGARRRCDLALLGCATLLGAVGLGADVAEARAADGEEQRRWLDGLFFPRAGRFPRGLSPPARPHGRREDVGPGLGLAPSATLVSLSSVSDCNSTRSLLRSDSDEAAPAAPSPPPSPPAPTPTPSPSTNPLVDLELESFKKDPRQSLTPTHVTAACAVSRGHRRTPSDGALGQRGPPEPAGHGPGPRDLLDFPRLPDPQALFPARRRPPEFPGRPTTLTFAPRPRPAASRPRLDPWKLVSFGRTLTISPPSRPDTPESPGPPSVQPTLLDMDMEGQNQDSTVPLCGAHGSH
Chain of Ribosomal protein S6 kinase alpha-6 (Homo sapiens) (Q9UK32 whole entry, the tested form may be a part): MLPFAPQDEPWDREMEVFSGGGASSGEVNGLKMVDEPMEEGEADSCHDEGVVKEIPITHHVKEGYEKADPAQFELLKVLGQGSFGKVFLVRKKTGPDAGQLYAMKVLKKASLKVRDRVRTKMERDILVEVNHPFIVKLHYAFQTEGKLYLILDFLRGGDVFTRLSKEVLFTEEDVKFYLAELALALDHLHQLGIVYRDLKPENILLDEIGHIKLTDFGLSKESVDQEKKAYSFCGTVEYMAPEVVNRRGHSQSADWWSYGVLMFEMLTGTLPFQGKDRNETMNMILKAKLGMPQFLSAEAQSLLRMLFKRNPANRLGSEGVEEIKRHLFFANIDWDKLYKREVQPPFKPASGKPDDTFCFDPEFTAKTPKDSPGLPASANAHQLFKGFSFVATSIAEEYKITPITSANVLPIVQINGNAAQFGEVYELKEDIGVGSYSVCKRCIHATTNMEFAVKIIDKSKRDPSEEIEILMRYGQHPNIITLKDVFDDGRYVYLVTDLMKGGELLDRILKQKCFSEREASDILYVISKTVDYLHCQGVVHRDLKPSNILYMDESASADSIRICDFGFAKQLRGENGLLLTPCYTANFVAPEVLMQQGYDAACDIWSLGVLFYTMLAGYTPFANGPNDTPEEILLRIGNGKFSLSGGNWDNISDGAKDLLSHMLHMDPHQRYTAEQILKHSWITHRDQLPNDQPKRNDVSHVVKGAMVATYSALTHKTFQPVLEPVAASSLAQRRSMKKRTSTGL
Chain of Epidermal growth factor receptor (Homo sapiens), P00533 [L861Q] (P00533 whole entry L861Q, canonical isoform): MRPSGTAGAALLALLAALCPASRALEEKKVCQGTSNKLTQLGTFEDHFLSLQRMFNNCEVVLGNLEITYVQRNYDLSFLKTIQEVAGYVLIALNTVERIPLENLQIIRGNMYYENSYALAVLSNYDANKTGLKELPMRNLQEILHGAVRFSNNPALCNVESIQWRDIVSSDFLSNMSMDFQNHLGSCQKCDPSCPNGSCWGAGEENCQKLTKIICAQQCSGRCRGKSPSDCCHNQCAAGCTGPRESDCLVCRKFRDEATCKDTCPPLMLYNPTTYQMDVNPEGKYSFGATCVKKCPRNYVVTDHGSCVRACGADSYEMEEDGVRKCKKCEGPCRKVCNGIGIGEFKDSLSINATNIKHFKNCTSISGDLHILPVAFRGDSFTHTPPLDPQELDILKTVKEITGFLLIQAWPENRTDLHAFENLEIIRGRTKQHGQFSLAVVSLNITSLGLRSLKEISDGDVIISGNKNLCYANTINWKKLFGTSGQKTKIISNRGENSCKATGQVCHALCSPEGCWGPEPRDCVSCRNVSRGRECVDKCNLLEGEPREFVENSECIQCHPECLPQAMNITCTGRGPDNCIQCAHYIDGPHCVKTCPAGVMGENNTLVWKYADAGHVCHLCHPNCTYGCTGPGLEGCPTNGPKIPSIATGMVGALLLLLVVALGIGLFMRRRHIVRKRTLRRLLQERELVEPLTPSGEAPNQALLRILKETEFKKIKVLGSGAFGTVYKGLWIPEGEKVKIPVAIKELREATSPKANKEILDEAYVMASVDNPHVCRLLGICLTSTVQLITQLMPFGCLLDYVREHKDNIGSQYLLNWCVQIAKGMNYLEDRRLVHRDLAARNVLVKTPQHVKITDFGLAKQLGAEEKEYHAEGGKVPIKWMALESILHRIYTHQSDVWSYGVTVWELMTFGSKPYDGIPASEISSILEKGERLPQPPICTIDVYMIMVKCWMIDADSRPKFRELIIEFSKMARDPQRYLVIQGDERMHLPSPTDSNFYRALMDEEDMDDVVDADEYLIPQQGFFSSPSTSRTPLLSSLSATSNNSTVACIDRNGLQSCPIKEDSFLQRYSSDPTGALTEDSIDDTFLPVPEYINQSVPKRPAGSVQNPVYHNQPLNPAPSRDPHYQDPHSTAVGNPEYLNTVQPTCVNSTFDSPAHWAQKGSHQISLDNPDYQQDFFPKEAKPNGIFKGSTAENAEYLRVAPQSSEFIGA
Chain of Mast/stem cell growth factor receptor Kit (Homo sapiens), P10721 [V559D,V654A] (P10721 whole entry V559D/V654A): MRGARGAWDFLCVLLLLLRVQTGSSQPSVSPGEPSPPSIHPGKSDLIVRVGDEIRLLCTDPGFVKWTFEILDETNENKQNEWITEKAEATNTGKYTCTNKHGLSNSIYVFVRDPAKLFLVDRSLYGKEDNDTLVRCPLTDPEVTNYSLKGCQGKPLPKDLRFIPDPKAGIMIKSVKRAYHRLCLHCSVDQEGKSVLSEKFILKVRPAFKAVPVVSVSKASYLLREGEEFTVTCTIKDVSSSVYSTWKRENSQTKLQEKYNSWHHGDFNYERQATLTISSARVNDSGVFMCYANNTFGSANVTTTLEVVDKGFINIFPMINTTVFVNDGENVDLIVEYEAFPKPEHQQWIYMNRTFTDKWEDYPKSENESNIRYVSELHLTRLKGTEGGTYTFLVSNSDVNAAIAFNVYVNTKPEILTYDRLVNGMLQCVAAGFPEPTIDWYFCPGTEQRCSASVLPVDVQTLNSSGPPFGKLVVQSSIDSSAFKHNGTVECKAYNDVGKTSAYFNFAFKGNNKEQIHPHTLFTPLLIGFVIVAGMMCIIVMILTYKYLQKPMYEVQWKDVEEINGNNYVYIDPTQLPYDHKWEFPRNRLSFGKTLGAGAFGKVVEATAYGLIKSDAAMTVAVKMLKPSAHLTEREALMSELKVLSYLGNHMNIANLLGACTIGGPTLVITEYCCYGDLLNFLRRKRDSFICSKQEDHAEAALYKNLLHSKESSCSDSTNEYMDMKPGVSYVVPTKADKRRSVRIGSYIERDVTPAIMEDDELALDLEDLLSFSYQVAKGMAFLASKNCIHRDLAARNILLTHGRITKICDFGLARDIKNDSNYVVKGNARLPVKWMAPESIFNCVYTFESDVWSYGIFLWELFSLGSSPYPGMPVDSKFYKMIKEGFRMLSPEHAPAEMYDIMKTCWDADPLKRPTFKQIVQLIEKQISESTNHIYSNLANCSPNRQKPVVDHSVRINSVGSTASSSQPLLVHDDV
Chain of Protein kinase C eta type (Homo sapiens) (P24723 whole entry): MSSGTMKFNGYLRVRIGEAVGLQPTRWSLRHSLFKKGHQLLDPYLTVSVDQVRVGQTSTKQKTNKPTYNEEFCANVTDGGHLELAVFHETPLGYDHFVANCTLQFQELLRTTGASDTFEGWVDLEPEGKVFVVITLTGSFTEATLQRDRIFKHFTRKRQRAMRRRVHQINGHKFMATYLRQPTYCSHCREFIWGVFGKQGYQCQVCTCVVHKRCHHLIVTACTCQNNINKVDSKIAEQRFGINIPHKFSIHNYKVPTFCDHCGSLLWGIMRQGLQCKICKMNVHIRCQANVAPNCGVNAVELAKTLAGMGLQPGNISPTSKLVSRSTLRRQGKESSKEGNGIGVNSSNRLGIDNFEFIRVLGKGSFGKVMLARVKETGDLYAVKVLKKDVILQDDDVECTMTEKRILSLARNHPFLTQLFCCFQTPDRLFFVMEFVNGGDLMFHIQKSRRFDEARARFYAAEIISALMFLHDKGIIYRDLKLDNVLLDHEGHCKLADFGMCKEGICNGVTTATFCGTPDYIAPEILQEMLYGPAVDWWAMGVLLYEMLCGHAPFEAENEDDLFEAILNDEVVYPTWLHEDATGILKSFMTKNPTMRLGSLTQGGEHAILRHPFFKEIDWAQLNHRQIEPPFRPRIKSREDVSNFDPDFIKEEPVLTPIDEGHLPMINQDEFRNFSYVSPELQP
Chain of Serine/threonine-protein kinase 25 (Homo sapiens) (O00506 whole entry, looked up, the tested form may be a part): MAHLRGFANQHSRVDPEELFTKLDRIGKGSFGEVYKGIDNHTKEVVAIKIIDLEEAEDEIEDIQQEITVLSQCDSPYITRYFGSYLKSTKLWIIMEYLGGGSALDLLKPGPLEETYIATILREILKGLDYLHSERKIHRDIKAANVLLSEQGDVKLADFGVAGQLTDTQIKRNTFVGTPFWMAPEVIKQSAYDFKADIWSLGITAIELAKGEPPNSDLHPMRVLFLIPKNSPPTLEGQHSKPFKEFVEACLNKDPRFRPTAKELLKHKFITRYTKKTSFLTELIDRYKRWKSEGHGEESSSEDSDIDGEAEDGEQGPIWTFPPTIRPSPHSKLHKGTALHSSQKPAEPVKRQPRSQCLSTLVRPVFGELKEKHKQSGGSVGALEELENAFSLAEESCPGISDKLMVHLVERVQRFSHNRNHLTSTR

Row | inhibition [1] [%] | inhibition [2] [%] | inhibition [3] [%] | inhibition [4] [%] | inhibition [5] [%] | inhibition [6] [%] | inhibition [7] [%] | inhibition [8] [%] | inhibition [9] [%] | inhibition [10] [%] | inhibition [11] [%] | inhibition [12] [%] | SMILES
1 | 82 | < 50 | 100 | 79 | < 50 |  |  |  |  |  |  |  | O[C@H]1CC[C@H](Nc2nccc(-c3n[nH]c4ccccc34)n2)CC1
2 | 64 | < 50 | 74 | 80 | < 50 | < 50 | 74 | < 50 | < 50 | 84 | 66 | < 50 | O[C@H]1CC[C@H](Nc2nccc(-n3ccc4ccccc43)n2)CC1
3 | 67 | < 50 | 100 | 92 | < 50 | < 50 | 78 | < 50 | < 50 | 100 | 100 | 94 | O[C@H]1CC[C@H](Nc2nccc(-n3nnc4ccccc43)n2)CC1
4 | 87 | < 50 | 91 | 89 | < 50 | < 50 | 77 | < 50 | < 50 | 100 | 91 | 74 | O[C@H]1CC[C@H](Nc2nccc(-n3ncc4ccccc43)n2)CC1
5 |  |  |  | > 85 |  |  |  |  |  |  | > 85 |  | CS(=O)(=O)CCCOc1cccc2c1ccn2-c1ccnc(N[C@H]2CC[C@H](C(=O)N3CCC(O)CC3)CC2)n1

Source: ChEMBL document CHEMBL2424622, “Development of amino-pyrimidine inhibitors of c-Jun N-terminal kinase (JNK): kinase profiling guided optimization of a 1,2,3-benzotriazole lead” (Bioorg Med Chem Lett, 2013)
